Source: PubChem BioAssay
STAT3 act-1: IL-6 driven STAT3 reporter potentiators, primary screen, U3A cells, luciferase, luminescence, MLSCN library; IL-6 STAT3-luciferase reporter; 100% = signal with IL-6 EC80 alone; activation (% of control), % at 5.6 µM; 190,000 compounds, 0.91% hits; AID 871, 2007;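 active = activation above the screen-wide mean of compound activation plus 3 SD, cut at about 130% in these data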
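Material: STAT3-luciferase reporter U3A cells; Probe or stimulus: IL-6 (33 ng/mL); Incubation: compound pre-incubation 1 h before IL-6, then 6 h stimulation at 37 °C; Technique: luminescence from STAT3-driven luciferase reporter; Evaluation: % activation versus median of IL-6-stimulated wells; Controls: IL-6-only high control.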
STAT1 act-1: STAT1 signaling activators, primary screen, cell-based, HTS, luciferase reporter | NIH 3T3 STAT1-luciferase reporter, IFN-gamma, luminescence; 100% = IFN-gamma alone, no compound | activation (% of control), % at 5.5 µM | 200,000 compounds, 2.6% hits;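 active = activation above the screen-wide mean activation plus 3 SD, cut at about 130% in these data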
STAT1 inh-1: STAT1 signaling inhibitors, primary screen, cell-based, HTS, luciferase reporter | NIH 3T3 STAT1-luciferase reporter, IFN-gamma, luminescence | inhibition, % at 5.5 µM | 200,000 compounds, 0.35% hits | AID 920, 2007;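 active = inhibition above a set limit, the mean inhibition across all tested compounds plus 3 SD, cut at about 34% in these data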
APP 5'UTR act: activators of APP 5'UTR luciferase reporter, primary screen, SH-SY5Y cells. SH-SY5Y APP 5'UTR luciferase reporter, luminescence; zero percent = DMSO vehicle wells. activation, % at 2 µM. 190,000 compounds, 1% hits;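 active = activation above a set limit, based on mean plus 3 SD of controls, cut at about 140% in these data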
STAT3 blocker: IL-6 driven STAT3 reporter inhibitors, primary screen, U3A cells, luciferase, luminescence, MLSCN library | 190,000 compounds, 0.89% hits | IL-6 STAT3-luciferase reporter; host cell line lacks STAT1 | inhibition, % at 5.5 µM;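 active = inhibition above the mean inhibition across all screened compounds plus 3 SD, cut at about 44% in these data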
NF-kB neuron act: activators of NF-kB expression in neurons, primary screen, cell-based, HTS | human neuronal cells, NF-kB reporter expression; hits give high values | fold change at 12.5 µM | 190,000 compounds, 1.6% hits | AID 1239, 2008; in the data active = fold change above about 3.3
STAT3 act-2: STAT3 reporter potentiators, retest of hits, confirmation, U3A cells, luciferase, luminescence | shares compounds with STAT3 act-1 | IL-6 potentiation; U3A cells lack STAT1; 100 means same as IL-6 alone | 1,200 compounds, 64% hits | potentiation (% of control), % at 5.7 µM;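 active = percent activation of the STAT3 luciferase reporter above a set limit taken from the earlier primary screen, cut at about 130% in these data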
NFkB act 2: NF-kB reporter activators in human cells, counter-screen for STAT3 activator project; AID 1309, 2008; 1,200 compounds, 11% hits; activation (% of control), % at 5.7 µM; NF-kappaB reporter activation; shares compounds with STAT3 act-1; in the data active = activation above about 120%;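 note: reporter induced by TNF-alpha stimulation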
STAT1 act-2: STAT1 reporter activators, IFN-gamma induced, counter-screen for STAT3 activator project, cell-based, NIH 3T3, luciferase luminescence. shares compounds with STAT3 act-1. NIH 3T3 STAT1-luciferase reporter. activation (% of control), % at 5.7 µM. 1,200 compounds, 13% hits;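 active = activation above the solvent-only control well mean plus 3 SD, set per screening run, cut at about 120% in these data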
STAT1 inh-2: STAT1 signaling inhibitors, confirmation, cell-based, HTS, luciferase reporter | shares compounds with STAT1 inh-1 | NIH 3T3 STAT1-luciferase reporter, IFN-gamma, luminescence | inhibition, % at 5.5 µM | 200 compounds, 55% hits | AID 1263, 2008;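 active = triplicate mean inhibition exceeding the hit cutoff computed for the primary STAT1 screen, cut at about 35% in these data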
NFkB inh: NF-kB reporter inhibitors, TNF-alpha stimulated, counter-screen for STAT1 inhibitor project, cell-based, HEK293T, luciferase luminescence | shares compounds with STAT1 inh-1 | inhibition, % at 5.7 µM | AID 1303, 2008 | TNF-alpha induced | 200 compounds, 30% hits;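 active = inhibition above the mean of solvent-only control wells plus 3 SD of those wells, cut at about 15% in these data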
STAT3 inh STAT1c: STAT3 reporter inhibition by STAT1 hits, counter-screen for STAT1 inhibitor project, U3A cells, luciferase, luminescence, triplicate; shares compounds with STAT1 inh-1; IL-6 STAT3 luciferase reporter; cells lacking STAT1; inhibition, % at 5.7 µM; 200 compounds, 20% hits;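 active = inhibition above the mean of solvent-only control wells plus 3 SD, set per campaign, cut at about 25% in these data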
STAT1 activ conf: STAT1 signaling activators, confirmation, cell-based, HTS, luciferase reporter; activation (% of control), % at 5.7 µM; 1,200 compounds, 97% hits; NIH 3T3 STAT1-luciferase reporter, IFN-gamma potentiation, luminescence; 100% = IFN-gamma EC80 alone, no compound; AID 1262, 2008; shares compounds with STAT1 act-1;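 active = activation above a set limit carried over from the earlier primary STAT1 screen, cut at about 140% in these data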
NFkB act STAT1ct: NF-kB reporter activators, TNF-alpha stimulated, counter-screen for STAT1 activator project, cell-based, HEK293T, luciferase luminescence | shares compounds with STAT1 act-1 | 100% = TNF-alpha with vehicle only | activation (% of control), % at 5.7 µM | 1,200 compounds, 43% hits | AID 1306, 2008;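 active = activation above the mean of solvent-only control wells plus 3 SD, set per campaign, cut at about 130% in these data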;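 note: TNF-alpha given at a submaximal dose yielding about 80% of full reporter signal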
STAT3 act STAT1c: STAT3 reporter activation by STAT1 hits, confirmation, counter-screen for STAT1 activator project, U3A cells, luciferase, luminescence | activation (% of control), % at 5.7 µM | shares compounds with STAT1 act-1 | AID 1316, 2008 | 1,200 compounds, 46% hits | IL-6; cells lack STAT1; 100 = IL-6 alone, no compound effect;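 active = activation above the solvent-only control well mean plus 3 SD, set per plate batch, cut at about 110% in these data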;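 note: higher means more STAT3 reporter activation so hits are non-selective activators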
Each line names hits and unclear results; the compound was inactive in the other large screens (follow-up assays come after a bar, where shown). Rows were chosen to be rich in hits. Some 4.9% of all compounds tested hit in one or more screens of this group.

CC(=Nc1c(C)n(C)n(-c2ccccc2)c1=O)c1c(O)n(Cc2ccccc2)c(=O)[nH]c1=O	STAT3 act-1 156 | STAT3 act-2 inactive | NFkB act 2 inactive | STAT1 act-2 inactive
NCCCCCC(=O)OC1N=C(c2ccccc2Cl)c2cc(Br)ccc2NC1=O (centres undefined)	none
Nc1ccccc1C(=O)OCC(=O)N1CCc2ccccc21	STAT1 act-1 154 | STAT1 activ conf 168 | NFkB act STAT1ct inactive | STAT3 act STAT1c inactive
O=C(Nc1ccc(OC(=O)N2CCCC2)cc1)N1CCOCC1	none
CCN(CC)P(=O)(NC(=O)C(Cl)(Cl)Cl)N(CC)CC.[Cl-].[Cl-].[Cl-].[Nd+3]	none
CC(=O)c1ccc2c(c1)OCO2	none
O=C(O)c1cn(Cc2ccccc2)nc1-c1ccccc1	none
CN1CCC(C)(O)C2CCCCC21 (centres undefined)	none
c1ccc2c(CCNC3CCCCC3)c[nH]c2c1	none
O=C1C2CCCC1C(N1CCCC1)CC2 (centres undefined)	none
CCc1ccc(-c2nn(Cc3ccccc3)cc2C=O)cc1	STAT1 act-1 170, NF-kB neuron act 4.1 | STAT1 activ conf 158 | NFkB act STAT1ct inactive | STAT3 act STAT1c 121
CC(=NCCC1=CCCCC1)c1c(O)[nH]c(=O)[nH]c1=O	none
COc1ccc(-c2csc(NC(=O)COC(=O)Cc3ccccc3)n2)cc1OC	none
O=C1NC(=O)C(CCc2ccncc2)(CCc2ccncc2)C(=O)N1Cc1ccc(F)cc1	none
CC(NC1CCCCC1)C(O)C12CC3CC(CC(C3)C1)C2 (centres undefined)	none
CC(=O)Nc1ccccc1C(=O)OCC(=O)c1ccc2c(c1)OCCO2	STAT1 act-1 175 | STAT1 activ conf 203 | NFkB act STAT1ct inactive | STAT3 act STAT1c 116
CC(=O)Nc1ccccc1C(=O)OCc1cccc(F)c1	STAT1 act-1 184 | STAT1 activ conf 182 | NFkB act STAT1ct inactive | STAT3 act STAT1c inactive
CC1(C)CC(=O)C(C=NCCN2CCN(C(=O)Cc3ccc(F)cc3)CC2)=C(O)C1	STAT1 inh-1 34 | STAT1 inh-2 inactive | NFkB inh inactive | STAT3 inh STAT1c inactive
COc1ccc(/C=C2/C(=O)NC(=O)N(Cc3ccco3)C2=O)cc1	none
O=c1c2ccccc2nc(/C=C/c2ccc([N+](=O)[O-])o2)n1-c1ccc(O)cc1	STAT1 act-1 326 | STAT1 activ conf 175 | NFkB act STAT1ct 154 | STAT3 act STAT1c inactive
CC1=NN(c2ccccc2)C(=O)C1/C=C1\C(=O)NC(=O)N(c2ccc(C)c(C)c2)C1=O (centres undefined)	STAT3 act-1 162 | STAT3 act-2 inactive | NFkB act 2 inactive | STAT1 act-2 inactive
CC1=NN(c2ccccc2)C(=O)/C1=C/c1c(O)[nH]c(=O)[nH]c1=O	STAT3 act-1 143 | STAT3 act-2 135 | NFkB act 2 inactive | STAT1 act-2 inactive
COc1ccc2c(c1)CC1(CN2C)C(=O)NC(=O)N(c2ccc(F)cc2)C1=O (centres undefined)	STAT3 act-1 150 | STAT3 act-2 134 | NFkB act 2 inactive | STAT1 act-2 inactive
O=C1N(CN2CCOCC2)c2ccccc2C1(O)c1c[nH]c2ccccc12 (centres undefined)	STAT3 act-1 136 | STAT3 act-2 inactive | NFkB act 2 inactive | STAT1 act-2 inactive
